# Activity calls are given as the source filed them. No cut-off for these calls is given here.
# Tests used:
# [1] = tested on: Respiratory syncytial virus; assay: Antiviral activity against RSV infected in human cervix carcinoma cells assessed as inhibition of virus-induced cytopathic effect at 0.32 to 100 uM; assay type: functional, organism-based
# Method in brief: (§1)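 Confluent cell cultures were infected with 100 CCID50 of virus in the presence of test compound at 100, 40, 8, 1.6 and 0.32 μM. Cytopathic effect was scored once it was complete in untreated infected controls.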
# [2] = tested on: Coxsackievirus B4; assay: Antiviral activity against Coxsackievirus B4 infected in human cervix carcinoma cells assessed as inhibition of virus-induced cytopathic effect at 0.32 to 100 uM; assay type: functional, organism-based; method in brief: as §1
# [3] = tested on: L1210; assay: Cytostatic activity against mouse L1210 cells after 2 days by coulter counter analysis; assay type: functional, cell-based; details: L1210, 48 h
# Method in brief: (§2)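 300,000–500,000 cells/ml mixed 1:1 with compound dilutions and incubated at 37 °C for 2 days (L1210) or 3 days (CEM, HeLa). Cell number counted with a Coulter counter; HeLa trypsinized before counting.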
# [4] = tested on: CCRF-CEM; assay: Cytostatic activity against human CEM cells after 3 days by coulter counter analysis; assay type: functional, cell-based; details: 72 h; method in brief: as §2
# [5] = tested on: HeLa; assay: Cytostatic activity against human HeLa cells after 3 days by coulter counter analysis; assay type: functional, cell-based; details: 72 h; method in brief: as §2
# [6] = tested on: HCT-116; assay: Cytostatic activity against human HCT116 cells after 72 hrs by MTT assay; assay type: functional, cell-based; details: HCT-116, 72 h
# Method in brief: (§3)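 Monolayers in DMEM with 10% FBS, 2 mM L-glutamine and penicillin/streptomycin, 37 °C, 5% CO2. Seeded at 1–3 × 10^4 cells/ml, then compound added in tenfold dilutions (10⁻⁸–10⁻⁴ M) for 72 h. MTT read at 570 nm; percent growth taken against time-zero and untreated controls. IC50 by linear regression; quadruplicate, at least two experiments.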
# [7] = tested on: MCF7; assay: Cytostatic activity against human MCF7 cells after 72 hrs by MTT assay; assay type: functional, cell-based; details: MCF7, 72 h; method in brief: as §3
# [8] = tested on: NCI-H460; assay: Cytostatic activity against human NCI-H460 cells after 72 hrs by MTT assay; assay type: functional, cell-based; details: NCI-H460, 72 h; method in brief: as §3
# [9] = tested on: Human alphaherpesvirus 1; assay: Antiviral activity against HSV1 KOS infected in human lung fibroblast assessed as inhibition of virus-induced cytopathic effect at 0.32 to 100 uM; assay type: functional, organism-based; method in brief: as §1
# [10] = tested on: Human alphaherpesvirus 2; assay: Antiviral activity against HSV2 G infected in human lung fibroblast assessed as inhibition of virus-induced cytopathic effect at 0.32 to 100 uM; assay type: functional, organism-based; details: strain G; method in brief: as §1
# [11] = tested on: Vaccinia virus; assay: Antiviral activity against Vaccinia virus infected in human lung fibroblast assessed as inhibition of virus-induced cytopathic effect at 0.32 to 100 uM; assay type: functional, organism-based; details: Orthopoxvirus vaccinia
# [12] = tested on: Vesicular stomatitis virus; assay: Antiviral activity against VSV infected in human lung fibroblast assessed as inhibition of virus-induced cytopathic effect at 0.32 to 100 uM; assay type: functional, organism-based
# [13] = tested on: Human respirovirus 3; assay: Antiviral activity against Parainfluenza virus 3 infected in african green monkey Vero cells assessed as inhibition of virus-induced cytopathic effect at 0.32 to 100 uM; assay type: functional, organism-based; method in brief: as §1
# [14] = tested on: Mammalian orthoreovirus 1; assay: Antiviral activity against Reovirus-1 infected in african green monkey Vero cells assessed as inhibition of virus-induced cytopathic effect at 0.32 to 100 uM; assay type: functional, organism-based; method in brief: as §1
# [15] = tested on: Sindbis virus; assay: Antiviral activity against Sindbis virus infected in african green monkey Vero cells assessed as inhibition of virus-induced cytopathic effect at 0.32 to 100 uM; assay type: functional, organism-based; method in brief: as §1
# [16] = tested on: Coxsackievirus B4; assay: Antiviral activity against Coxsackievirus B4 infected in african green monkey Vero cells assessed as inhibition of virus-induced cytopathic effect at 0.32 to 100 uM; assay type: functional, organism-based; method in brief: as §1
# [17] = tested on: Punta Toro virus; assay: Antiviral activity against Punta Toro virus infected in african green monkey Vero cells assessed as inhibition of virus-induced cytopathic effect at 0.32 to 100 uM; assay type: functional, organism-based; method in brief: as §1
# [18] = tested on: Vesicular stomatitis virus; assay: Antiviral activity against Vesicular stomatitis virus infected in human cervix carcinoma cells assessed as inhibition of virus-induced cytopathic effect at 0.32 to 100 uM; assay type: functional, organism-based
# Method in brief: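 Confluent human cervix carcinoma (HeLa) cultures received 100 CCID50 of VSV together with the compound at 100, 40, 8, 1.6 or 0.32 μM. Cytopathicity was read at the point of full CPE in infected, untreated control wells.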
# [19] = tested on: Felid alphaherpesvirus 1; assay: Antiviral activity against Feline herpesvirus infected in feline CRFK cells assessed as inhibition of virus-induced cytopathic effect at 0.32 to 100 uM; assay type: functional, organism-based; method in brief: as §1
# [20] = tested on: Feline coronavirus; assay: Antiviral activity against Feline coronavirus infected in feline CRFK cells assessed as inhibition of virus-induced cytopathic effect at 0.32 to 100 uM; assay type: functional, organism-based; method in brief: as §1
# [21] = tested on: Influenza A virus; assay: Antiviral activity against Influenza A virus H1N1 infected in MDCK cells assessed as inhibition of virus-induced cytopathic effect at 0.32 to 100 uM; assay type: functional, organism-based
# Method in brief: (§4)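 Confluent MDCK monolayers were infected in the presence of the compound at 100, 40, 8, 1.6 and 0.32 μM. Viral cytopathicity was scored once it was complete in untreated infected control cultures.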
# [22] = tested on: Influenza A virus; assay: Antiviral activity against Influenza A virus H3N2 infected in MDCK cells assessed as inhibition of virus-induced cytopathic effect at 0.32 to 100 uM; assay type: functional, organism-based; method in brief: as §4
# [23] = tested on: Influenza B virus; assay: Antiviral activity against Influenza B virus infected in MDCK cells assessed as inhibition of virus-induced cytopathic effect at 0.32 to 100 uM; assay type: functional, organism-based; method in brief: as §4
# [24] = tested on: Human immunodeficiency virus 1; assay: Antiviral activity against HIV1 3B infected in human CEM cells assessed as inhibition of virus-induced CEM giant cell formation at 0.32 to 100 uM after 4 days; assay type: functional, organism-based; details: CCRF-CEM
# Method in brief: (§5)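 CEM cells (~3 × 10^5 cells/cm³) exposed to 100 CCID50/ml of virus and seeded into wells holding compound dilutions. Incubated 4 days at 37 °C, then giant cell formation examined microscopically.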
# [25] = tested on: Human immunodeficiency virus 2; assay: Antiviral activity against HIV2 ROD infected in human CEM cells assessed as inhibition of virus-induced CEM giant cell formation at 0.32 to 100 uM after 4 days; assay type: functional, organism-based; details: ISOLATE ROD, CCRF-CEM; method in brief: as §5
# [26] = tested on: Radical scavenging activity; assay: Antioxidant activity assessed as DPPH free radical scavenging activity at 100 uM after 20 mins by spectrophotometric analysis; assay type: functional
# Method in brief: (§6)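 0.05 mM DPPH in absolute ethanol mixed with an equal volume of compound in DMSO (final 100 μM). Shaken and left 20 or 60 min, then absorbance read at 517 nm and percent activity calculated. Three replicates, averaged.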
# [27] = tested on: Radical scavenging activity; assay: Antioxidant activity assessed as DPPH free radical scavenging activity at 100 uM after 60 mins by spectrophotometric analysis; assay type: functional; method in brief: as §6
# [28] = Antioxidant activity assessed as inhibition of AAPH-induced linoleic acid lipid peroxidation by measuring conjugated diene hydroperoxide level; assay type: functional; design: concentration or dose not given beside the values; details: dose or concentration not given here
# Method in brief: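 Linoleic acid sodium salt (10 μL of 16 mM) in 0.05 M phosphate buffer pH 7.4 at 37 °C. Oxidation started under air with 50 μL of 40 mM AAPH. Conjugated diene hydroperoxide formation followed as absorbance rise at 234 nm; control contains the same DMSO level. At least triplicate.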
# [29] = tested on: Glycine max; assay: Inhibition of soybean LOX assessed as conversion of sodium linoleate to 13- hydroperoxylinoleic acid at 100 uM
SMILES,inhibition [1],inhibition [2],IC50 [3] [µM],IC50 [4] [µM],IC50 [5] [µM],IC50 [6] [µM],IC50 [7] [µM],IC50 [8] [µM],inhibition [9],inhibition [10],inhibition [11],inhibition [12],inhibition [13],inhibition [14],inhibition [15],inhibition [16],inhibition [17],inhibition [18],inhibition [19],inhibition [20],other results
CC(C)Cc1ccc(C(C)C(=O)NNC(=O)NC2CCCCC2)cc1 (configuration not stated),inactive,inactive,30,53,69,28,19,35,inactive,inactive,inactive,inactive,inactive,inactive,inactive,inactive,inactive,inactive,inactive,inactive,inhibition [21]: inactive; inhibition [22]: inactive; inhibition [23]: inactive; inhibition [24]: inactive; inhibition [25]: inactive; Activity [26]: inactive; Activity [27]: inactive; inhibition [28]: 33%; inhibition [29]: inactive
CC(C)Cc1ccc(C(C)C(=O)NNC(=O)NC2CCCC2)cc1 (configuration not stated),inactive,inactive,103,74,80,32,18,32,inactive,inactive,inactive,inactive,inactive,inactive,inactive,inactive,inactive,inactive,inactive,inactive,inhibition [21]: inactive; inhibition [22]: inactive; inhibition [23]: inactive; inhibition [24]: inactive; inhibition [25]: inactive; Activity [26]: 4%; Activity [27]: 7%; inhibition [28]: 26%; inhibition [29]: inactive
NNC(=O)NOCc1ccccc1,inactive,inactive,> 250,> 250,> 250,> 100,> 100,> 100,inactive,inactive,inactive,inactive,inactive,inactive,inactive,inactive,inactive,inactive,inactive,inactive,inhibition [21]: inactive; inhibition [22]: inactive; inhibition [23]: inactive; inhibition [24]: inactive; inhibition [25]: inactive; Activity [26]: 6%; Activity [27]: 14%; inhibition [28]: 36%; inhibition [29]: inactive

# Source: ChEMBL document CHEMBL2010803, “Novel NSAID 1-acyl-4-cycloalkyl/arylsemicarbazides and 1-acyl-5-benzyloxy/hydroxy carbamoylcarbazides as potential anticancer agents and antioxidants” (Eur J Med Chem, 2012)
